Data reported in PubChem BioAssay AID2340 (Sanford-Burnham Center for Chemical Genomics, 2010).
Activity calls are given as the source filed them.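 How the source made its calls: active means potency EC50 below 10 µM in the dose response test; inactive means the rest.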

Target: G-protein coupled receptor 35 (Homo sapiens) (UniProt Q9HC97)
Test: GPR35 agonist activity of analogs, SAR follow-up, selectivity assay, imaging, U2OS, beta-arrestin-GFP, powder samples (AID 2340)
Conditions: U2OS GPR35 beta-arrestin-GFP translocation imaging
Summary of the method: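 material = human U2OS cells stably co-expressing GPR35 and beta-arrestin-GFP | incubation = 45 min at 37 °C | read-out basis = Arrestin-GFP spot versus cytoplasm intensity ratio, non-linear sigmoidal curve fit | buffer or medium = serum-starved cells | technique = imaging of fixed, DAPI-stained arrestin-GFP cells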

G-protein coupled receptor 35 (Homo sapiens), sequence (Q9HC97 whole entry, looked up): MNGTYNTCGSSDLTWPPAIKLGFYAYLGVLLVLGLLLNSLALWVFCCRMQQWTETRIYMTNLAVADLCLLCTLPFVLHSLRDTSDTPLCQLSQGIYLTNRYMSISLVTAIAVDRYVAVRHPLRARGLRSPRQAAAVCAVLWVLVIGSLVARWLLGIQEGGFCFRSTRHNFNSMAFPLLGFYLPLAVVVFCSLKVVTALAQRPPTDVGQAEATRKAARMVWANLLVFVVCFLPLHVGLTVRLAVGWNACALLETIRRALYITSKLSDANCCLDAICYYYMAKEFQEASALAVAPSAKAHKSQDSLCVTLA

Row | EC50 | SMILES
1 | > 32 µM (inactive) | COc1ccc2c(c1)cc(C)c1nnc(SCC(=O)N(C)c3nc(-c4ccccc4)cs3)n12
2 | > 32 µM (inactive) | C/C(C=NNC(=O)c1nnn(-c2nonc2N)c1CN1CCC(C)CC1)=C/c1ccccc1
3 | > 32 µM (inactive) | COc1ccc2cc(C)c3nnc(SCC(=O)Nc4nc(-c5ccc(F)cc5)cs4)n3c2c1
4 | > 32 µM (inactive) | CC(C)=CC(=O)Nc1ccc(OCc2ccccc2)cc1
5 | > 32 µM (inactive) | COc1ccccc1/C=C/C(=O)NC(=S)Nc1ccc(S(=O)(=O)N(C)c2ccccc2)cc1
6 | > 32 µM (inactive) | Cc1occc1C(=O)Nc1ccc(OCc2ccccc2)cc1
7 | > 32 µM (inactive) | COc1ccc(-c2csc(NC(=O)CSc3nnc4c(C)cc5ccccc5n34)n2)cc1
8 | > 32 µM (inactive) | CCCN(CCC)Cc1c(C(=O)NN=C/C(C)=C\c2ccccc2)nnn1-c1nonc1N
9 | > 32 µM (inactive) | CCCN(CCC)Cc1c(C(=O)NN=Cc2c[nH]c3ccccc23)nnn1-c1nonc1N
10 | > 32 µM (inactive) | CCCN(CCC)Cc1c(C(=O)NN=C/C(C)=C\c2ccco2)nnn1-c1nonc1N
11 | > 32 µM (inactive) | COc1cc2c(cc1NC(=O)C(C)Sc1ccc(NC(C)=O)cc1)oc1ccccc12 (stereo unspecified)
12 | > 32 µM (inactive) | C=CCN(CC=C)S(=O)(=O)c1ccc(NC(=S)NC(=O)c2ccc(-c3ccccc3)cc2)cc1

Second part, the molecule before the results:

Row | SMILES | EC50
13 | CC(Sc1nc2cc(Cl)ccc2s1)C(=O)Nc1cccc(S(=O)(=O)N2CCOCC2)c1 (stereo unspecified) | > 32 µM (inactive)
14 | COc1ccc(S(=O)(=O)N2CCOCC2)cc1NC(=O)c1cc2c(s1)CCCC2 | > 32 µM (inactive)
15 | O=C(CSc1nc2ccccc2s1)N1c2ccccc2Sc2ccc(C(F)(F)F)cc21 | > 32 µM (inactive)
16 | COc1cc2c(cc1NC(=O)CSc1ccccc1)oc1ccccc12 | > 32 µM (inactive)
17 | Cc1cccc(N2CCN(C(=O)c3cc(S(=O)(=O)N(C)C)ccc3N3CCCC3)CC2)c1C | > 32 µM (inactive)
18 | O=C(CSc1nc2ccccc2s1)N1c2ccccc2Sc2ccc(Cl)cc21 | > 32 µM (inactive)
19 | CC(C)Oc1ccc(S(=O)(=O)N2CCOCC2)cc1NC(=O)c1ccc(N2CCCC2=O)cc1 | > 32 µM (inactive)
20 | CC(C)NS(=O)(=O)c1ccc(NC(=S)NC(=O)c2ccc(-c3ccccc3)cc2)cc1 | > 32 µM (inactive)
21 | CN(C)S(=O)(=O)c1ccc(N2CCCC2)c(C(=O)N2CCN(c3ccc([N+](=O)[O-])cc3)CC2)c1 | > 32 µM (inactive)
